ChEMBL document CHEMBL3217723, “Optimizing PK properties of cyclic peptides: the effect of side chain substitutions on permeability and clearance()” (Medchemcomm, 2012)
*1 amine or outer side, *2 acyl side, *3 side chain or, on linkers, in order; H or OH if unused. Where a SMILES comes first, the peptide text is derived from it. [ ]: non-standard residue; d: D form. X1 = CN([C@@H](CCN1CCCCC1)C(=O)[*:2])[*:1]; NMeW = CN[C@@H](Cc1c[nH]c2ccccc12)C(=O)O; NMeY = CN[C@@H](Cc1ccc(O)cc1)C(=O)O; NMeLys(Me) = CNCCCC[C@H](NC)C(=O)O; NMeT = CN[C@H](C(=O)O)[C@@H](C)O; NMeL = CN[C@@H](CC(C)C)C(=O)O; dNMeL = CN[C@H](CC(C)C)C(=O)O; NMeK = CN[C@@H](CCCCN)C(=O)O; NMeS = CN[C@@H](CO)C(=O)O

Columns and labels:
[1] = Volume of distribution at steady state in male Wistar-Han rat at 1 mg/kg, iv; assay type: ADME, organism-based; set-up: dose 1 mg/kg, route intravenous; settings: in vivo, read-out: Vdss
[2] = Terminal elimination half life in Wistar-Han rat at 1 mg/kg, iv; assay type: ADME, organism-based; set-up: dose 1 mg/kg, route intravenous; settings: in vivo, read-out: beta t1/2 (converted)
[3] = AUC (0 to infinity) in male Wistar-Han rat at 1 mg/kg, iv; assay type: ADME, organism-based; set-up: time infinity, dose 1 mg/kg, route intravenous; settings: plasma
[4] = Intrinsic clearance in rat liver microsomes by LC-MS/MS analysis; assay type: ADME; settings: read-out: CLH
How it was run: (§1)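 Compound at 1 µM with liver microsomes (CYP 0.25 µM) in 0.1 M potassium phosphate, pH 7.4, at 37 °C. Final solvent was 0.975% acetonitrile and 0.025% DMSO. Mix prewarmed 5 min, then started with 1.3 mM NADPH; no-NADPH controls were run. Sampled at 0–60 min into acetonitrile and followed by LC-MS/MS for substrate loss. T1/2 was scaled to CLint by the well-stirred model.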

[5] = AUC (0 to infinity) in male Wistar-Han rat at 10 mg/kg, po; assay type: ADME, organism-based; set-up: time infinity, dose 10 mg/kg, route oral; settings: plasma
How it was run: (§2)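 Jugular vein-cannulated male Wistar-Hannover rats (230-250 g), n = 3, fasted overnight and fed after the 4 h sample; oral dosing in the i.v. formulations, except the SEDDS formulation used 90% water. Serial blood 0.083–24 h, K2EDTA plasma, LC-MS/MS against standard curve; non-compartmental AUC0-∞ by linear trapezoid rule.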

[6] = Terminal elimination half life in Wistar-Han rat at 10 mg/kg, po; assay type: ADME, organism-based; set-up: dose 10 mg/kg, route oral; settings: in vivo, read-out: beta t1/2 (converted)
How it was run: (§3)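 Male Wistar-Hannover rats (230–250 g, n = 3), jugular-cannulated, were fasted overnight and dosed by oral gavage. Vehicle depended on compound: SEDDS/water or propylene glycol/sodium phosphate pH 7.4. Blood was collected at 0.083–24 h into K2EDTA and the plasma analyzed by LC-MS/MS. Terminal half-life came from the non-compartmental ln-concentration slope.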

[7] = Tmax in male Wistar-Han rat at 10 mg/kg, po; assay type: ADME, organism-based; set-up: dose 10 mg/kg, route oral; settings: in vivo
[8] = Plasma clearance in male Wistar-Han rat at 1 mg/kg, iv; assay type: ADME, organism-based; set-up: dose 1 mg/kg, route intravenous
[9] = Intrinsic clearance in human liver microsomes by LC-MS/MS analysis; assay type: ADME; settings: read-out: CLH; how it was run: as §1
[10] = Oral bioavailability in male Wistar-Han rat at 10 mg/kg; assay type: ADME, organism-based; settings: in vivo
How it was run: (§4)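 Male Wistar-Hannover rats (230-250 g, cannulated; n = 3) fasted overnight, fed after the 4 h sample, and dosed orally in the i.v. formulations or 10% SEDDS:90% water. Serial blood sampled 0.083–24 h into K2EDTA. Plasma measured by LC-MS/MS against a standard curve. Cmax and Tmax read from individual profiles; F = oral AUC0-∞ relative to i.v. AUC0-∞.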

[11] = Cmax in male Wistar-Han rat at 10 mg/kg, po; assay type: ADME, organism-based; set-up: dose 10 mg/kg, route oral; settings: in vivo
[12] = Apparent permeability from apical to basolateral side in human Caco2 cells by LC-MS/MS analysis; assay type: ADME, cell-based; settings: Caco-2
[13] = Lipophilicity, log D of the compound at pH 7.4 by shake-flask method; assay type: physicochemical; settings: buffer
[14] = Terminal elimination half life in Wistar-Han rat at 5 mg/kg, po; assay type: ADME, organism-based; set-up: dose 5 mg/kg, route oral; settings: in vivo, read-out: beta t1/2 (converted); how it was run: as §3
[15] = Oral bioavailability in male Wistar-Han rat at 5 mg/kg; assay type: ADME, organism-based; settings: in vivo; how it was run: as §4
[16] = Oral bioavailability in male Wistar-Han rat assessed as dose escapes hepatic metabolism; assay type: ADME, organism-based; settings: in vivo
[17] = Oral bioavailability in male Wistar-Han rat assessed as fraction of absorbed dose; assay type: ADME, organism-based; settings: in vivo, read-out: Fabs
[18] = Cmax in male Wistar-Han rat at 5 mg/kg, po; assay type: ADME, organism-based; set-up: dose 5 mg/kg, route oral; settings: in vivo
How it was run: (§5)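 Jugular vein-cannulated male Wistar-Hannover rats (230-250 g), n = 3, fasted overnight and fed after the 4 h sample. Single oral dose in compound-specific vehicles (10% SEDDS:90% water, or propylene glycol with 20 mM sodium phosphate pH 7.4). Serial blood at 0.083–24 h into K2EDTA. Plasma protein-precipitated with internal standard and analysed by LC-MS/MS. Cmax read directly from individual concentration–time curves.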

[19] = AUC (0 to infinity) in male Wistar-Han rat at 5 mg/kg, po; assay type: ADME, organism-based; set-up: time infinity, dose 5 mg/kg, route oral; settings: plasma; how it was run: as §2
[20] = Terminal elimination half life in Wistar-Han rat at 0.4 mg/kg, iv; assay type: ADME, organism-based; set-up: dose 0.4 mg/kg, route intravenous; settings: in vivo, read-out: beta t1/2 (converted)
How it was run: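 Jugular vein-cannulated male Wistar-Hannover rats (230–250 g, n = 3) received a tail-vein bolus over 30 s. Vehicle depended on compound: SEDDS/dextrose or propylene glycol/20 mM sodium phosphate pH 7.4. Blood was drawn at 0.03–24 h into K2EDTA and the plasma analyzed by LC-MS/MS. Non-compartmental analysis gave T1/2 = 0.693/|terminal ln-slope|.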

[21] = AUC (0 to infinity) in male Wistar-Han rat at 0.4 mg/kg, iv; assay type: ADME, organism-based; set-up: time infinity, dose 0.4 mg/kg, route intravenous; settings: plasma
How it was run: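 Jugular vein-cannulated male Wistar-Hannover rats (230-250 g), n = 3, fed ad libitum; 30 s tail-vein injection in 10% SEDDS:90% sterile dextrose, 1:1 propylene glycol:20 mM sodium phosphate (pH 7.4), or 10% propylene glycol:90% 20 mM sodium phosphate (pH 7.4). Blood via cannula to 24 h, K2EDTA plasma, LC-MS/MS against standard curve; non-compartmental AUC0-∞ by linear trapezoid rule.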

[22] = Cmax in male Wistar-Han rat at 2.9 mg/kg, po; assay type: ADME, organism-based; set-up: dose 2.9 mg/kg, route oral; settings: in vivo; how it was run: as §5
[23] = Oral bioavailability in male Wistar-Han rat at 2.9 mg/kg; assay type: ADME, organism-based; settings: in vivo; how it was run: as §4
[24] = AUC (0 to infinity) in male Wistar-Han rat at 2.9 mg/kg, po; assay type: ADME, organism-based; set-up: time infinity, dose 2.9 mg/kg, route oral; settings: plasma; how it was run: as §2
[25] = Volume of distribution at steady state in male Wistar-Han rat at 0.4 mg/kg, iv; assay type: ADME, organism-based; set-up: dose 0.4 mg/kg, route intravenous; settings: in vivo, read-out: Vdss
How it was run: (§6)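 Jugular vein-cannulated male Wistar-Hannover rats (230-250 g; n = 3) given a 30 s tail-vein bolus in SEDDS/dextrose or propylene glycol/20 mM sodium phosphate (pH 7.4) vehicles. Blood sampled 0.03–24 h via cannula into K2EDTA. Plasma proteins precipitated, LC-MS/MS. Non-compartmental: CLp = dose/AUC0-∞ (linear trapezoid); Vdss; T1/2 = 0.693/terminal log-linear slope.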

[26] = Terminal elimination half life in Wistar-Han rat at 2.9 mg/kg, po; assay type: ADME, organism-based; set-up: dose 2.9 mg/kg, route oral; settings: in vivo, read-out: beta t1/2 (converted); how it was run: as §3
[27] = Plasma clearance in male Wistar-Han rat at 0.4 mg/kg, iv; assay type: ADME, organism-based; set-up: dose 0.4 mg/kg, route intravenous; how it was run: as §6

CC(C)C[C@@H]1NC(=O)[C@H](Cc2ccc(O)cc2)N(C)C(=O)[C@H]2CCCN2C(=O)[C@H](CC(C)C)NC(=O)[C@H](CCCCN)N(C)C(=O)[C@@H](CC(C)C)N(C)C1=O (cyclo(L[dNMeL][NMeK]L[dP][NMeY]))
Vd [1]: 0.93 L/kg
half-life [2]: 1.01 h
AUC(0-inf) [3]: 1640 ng·h/mL
CLint scaled [4]: < 9 mL/min/kg
AUC(0-inf) [5]: 18.1 ng·h/mL
half-life [6]: 1.56 h
Tmax [7]: 1.56 h
clearance [8]: 10.4 mL/min/kg
CLint scaled [9]: < 8 mL/min/kg
bioavailability [10]: 0.09%
Cmax [11]: 18.3 ng/mL
Papp A→B [12]: 0.09 ×10⁻⁶ cm/s
logD [13]: 0.678

CC(C)C[C@@H]1NC(=O)[C@H](Cc2ccc(O)cc2)N(C)C(=O)[C@H]2CCCN2C(=O)[C@H](CC(C)C)NC(=O)[C@H](CC(C)C)N(C)C(=O)[C@@H](CC(C)C)N(C)C1=O (cyclo(L[dNMeL][NMeL]L[dP][NMeY]))
CLint scaled [9]: 120 mL/min/kg

CNCCCC[C@H]1C(=O)N[C@@H](CC(C)C)C(=O)N2CCC[C@@H]2C(=O)N(C)[C@@H](Cc2ccc(O)cc2)C(=O)N[C@@H](CC(C)C)C(=O)N(C)[C@H](CC(C)C)C(=O)N1C (cyclo(L[dNMeL][NMeLys(Me)]L[dP][NMeY]))
CLint scaled [9]: 9 mL/min/kg
logD [13]: 0.723

CC(C)C[C@@H]1NC(=O)[C@H](Cc2ccc(O)cc2)N(C)C(=O)[C@H]2CCCN2C(=O)[C@H](CC(C)C)NC(=O)[C@H](CO)N(C)C(=O)[C@@H](CC(C)C)N(C)C1=O (cyclo(L[dNMeL][NMeS]L[dP][NMeY]))
Vd [1]: 4.3 L/kg
half-life [2]: 1.46 h
half-life [14]: 2.82 h
bioavailability [15]: 2.03%
AUC(0-inf) [3]: 282 ng·h/mL
CLint scaled [4]: 96 mL/min/kg
Fh [16]: 14%
Fa [17]: 14.5%
clearance [8]: 60.4 mL/min/kg
CLint scaled [9]: 80 mL/min/kg
Cmax [18]: 9.86 ng/mL
AUC(0-inf) [19]: 42.3 ng·h/mL
Papp A→B [12]: 3.3 ×10⁻⁶ cm/s
logD [13]: 2.61

CC(C)C[C@@H]1NC(=O)[C@H](Cc2ccc(O)cc2)N(C)C(=O)[C@H]2CCCN2C(=O)[C@H](CC(C)C)NC(=O)[C@H]([C@@H](C)O)N(C)C(=O)[C@@H](CC(C)C)N(C)C1=O (cyclo(L[dNMeL][NMeT]L[dP][NMeY]))
CLint scaled [4]: 44 mL/min/kg
half-life [20]: 1.03 h
AUC(0-inf) [21]: 109 ng·h/mL
Cmax [22]: 105 ng/mL
bioavailability [23]: 23.8%
CLint scaled [9]: 89 mL/min/kg
AUC(0-inf) [24]: 201 ng·h/mL
Vd [25]: 3.8 L/kg
half-life [26]: 0.92 h
logD [13]: 3.17
clearance [27]: 63.6 mL/min/kg

CC(C)C[C@@H]1NC(=O)[C@H](Cc2ccc(O)cc2)N(C)C(=O)[C@H]2CCCN2C(=O)[C@H](CC(C)C)NC(=O)[C@H](Cc2c[nH]c3ccccc23)N(C)C(=O)[C@@H](CC(C)C)N(C)C1=O (cyclo(L[dNMeL][NMeW]L[dP][NMeY]))
CLint scaled [9]: 56 mL/min/kg
logD [13]: 4.07

CC(C)C[C@@H]1NC(=O)[C@H](Cc2ccc(O)cc2)N(C)C(=O)[C@H]2CCCN2C(=O)[C@H](CC(C)C)NC(=O)[C@H](Cc2ccc(O)cc2)N(C)C(=O)[C@@H](CC(C)C)N(C)C1=O (cyclo(L[dNMeL][NMeY]L[dP][NMeY]))
CLint scaled [9]: 29 mL/min/kg
logD [13]: 3.82

CC(C)C[C@@H]1NC(=O)[C@H](Cc2ccc(O)cc2)N(C)C(=O)[C@H]2CCCN2C(=O)[C@H](CC(C)C)NC(=O)[C@H](CCN2CCCCC2)N(C)C(=O)[C@@H](CC(C)C)N(C)C1=O (cyclo(L[dNMeL][X1]L[dP][NMeY]))
CLint scaled [9]: < 8 mL/min/kg
logD [13]: 2.2
